# Laboratory results published in paper PMC4969713 (Journal of Alzheimer's Disease, 2016).
# Several values for one entry are separate records, joined by “and”; a condition that tells them apart may be missing. Equal entries are not always repeated. Structures can show the parent of a compound that is named as a salt. Where two headings read alike, the source gives them in different places.
# Key:
# [1] = Metabolism in rat microsomes; format: in vitro ADME; conditions: for Remaining quantity: AVN-101 1 μM, RLM
# femur bone marrow cells = assay: Chromosomal aberrations in femur bone marrow cells; format: in vivo, mice
# Procedure, shortened: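 Mice 8–12 weeks old, male and female, were dosed orally with test compound or cyclophosphamide 20 mg/kg. Schedule was single dose with kill at 24 h, or qd for 5 days with kill 6 h after the last dose. Colchicine 4 mg/kg was given orally 2.5 h before decapitation. Femur marrow was put into 0.55% KCl at 37°C for 15 min, then spun. Scoring covered 100 metaphases per animal (500 per group), expressed as % aberrant cells.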
# Adrenergic α1B = Adrenergic α1B (Homo sapiens, UniProt P35368); assay: Radioligand competition, adrenergic α1B; format: binding
# Sequence of Adrenergic α1B (P35368 whole entry): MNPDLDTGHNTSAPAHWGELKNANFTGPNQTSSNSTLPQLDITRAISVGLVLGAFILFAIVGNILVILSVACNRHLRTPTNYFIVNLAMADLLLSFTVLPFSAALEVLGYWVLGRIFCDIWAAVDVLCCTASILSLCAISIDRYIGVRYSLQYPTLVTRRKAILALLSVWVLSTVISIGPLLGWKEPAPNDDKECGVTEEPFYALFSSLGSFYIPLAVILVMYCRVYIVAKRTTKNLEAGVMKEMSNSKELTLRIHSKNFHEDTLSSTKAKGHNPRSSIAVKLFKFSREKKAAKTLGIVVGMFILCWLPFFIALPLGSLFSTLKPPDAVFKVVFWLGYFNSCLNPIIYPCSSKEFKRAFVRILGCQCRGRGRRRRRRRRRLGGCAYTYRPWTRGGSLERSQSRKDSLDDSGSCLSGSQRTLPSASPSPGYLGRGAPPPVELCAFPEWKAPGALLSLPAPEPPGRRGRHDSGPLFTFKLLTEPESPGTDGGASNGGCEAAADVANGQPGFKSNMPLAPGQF
# Adrenergic α2A = Adrenergic α2A (Homo sapiens, UniProt P08913); assay: Radioligand competition, adrenergic α2A; format: binding; conditions: Ki
# Sequence of Adrenergic α2A (P08913 whole entry): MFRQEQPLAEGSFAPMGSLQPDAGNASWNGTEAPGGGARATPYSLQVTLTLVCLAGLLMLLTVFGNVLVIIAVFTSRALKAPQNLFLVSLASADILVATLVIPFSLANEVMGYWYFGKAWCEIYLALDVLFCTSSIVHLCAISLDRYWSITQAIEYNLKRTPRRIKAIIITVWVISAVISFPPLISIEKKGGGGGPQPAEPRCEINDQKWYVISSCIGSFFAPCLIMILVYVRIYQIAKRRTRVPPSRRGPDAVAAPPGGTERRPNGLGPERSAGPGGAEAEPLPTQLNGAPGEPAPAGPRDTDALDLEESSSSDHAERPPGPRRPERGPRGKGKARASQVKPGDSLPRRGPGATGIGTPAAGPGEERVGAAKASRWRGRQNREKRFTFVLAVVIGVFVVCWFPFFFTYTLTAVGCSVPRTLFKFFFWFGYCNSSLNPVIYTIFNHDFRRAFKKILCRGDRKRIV
# [2] = Pharmacokinetics in Wistar rats, IV/IP/PO; format: in vivo; conditions: for Fabs: based on AUC0 ⟶240; for Cmax / Tmax / half-life / k el / AUC: Wistar, rat, plasma, 5 mg/kg
# Pharmacokinetics in dogs = format: in vivo, dogs (Beagle); conditions: for Cmax / Tmax / half-life / AUC: Beagle, dog, blood
# Solubility in water = format: physicochemical; conditions: pH 7.4
# [3] = Dialysis of diluted rat plasma against rat brain homogenate; format: in vitro ADME; conditions: 1μM AVN-101 in 20% plasma vs brain homogenate
# Procedure, shortened: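 A 48-well semi-permeable-membrane dialysis plate was used. Donor chamber held 20% rat plasma diluted in PBS with 1 μM test compound; acceptor chamber held rat brain homogenate. Both chambers were sampled at several time points, and samples were matrix-equilibrated by cross-adding the opposite matrix. Membrane-permeability controls used 20% plasma in both chambers or PBS in both chambers.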
# [4] = Stability in monkey blood plasma; format: in vitro ADME; conditions: 30-min incubation, room temperature
# hERG channel = hERG channel (Homo sapiens, UniProt Q12809); assay: Target panel binding, hERG channel
# Sequence of hERG channel (Q12809 whole entry): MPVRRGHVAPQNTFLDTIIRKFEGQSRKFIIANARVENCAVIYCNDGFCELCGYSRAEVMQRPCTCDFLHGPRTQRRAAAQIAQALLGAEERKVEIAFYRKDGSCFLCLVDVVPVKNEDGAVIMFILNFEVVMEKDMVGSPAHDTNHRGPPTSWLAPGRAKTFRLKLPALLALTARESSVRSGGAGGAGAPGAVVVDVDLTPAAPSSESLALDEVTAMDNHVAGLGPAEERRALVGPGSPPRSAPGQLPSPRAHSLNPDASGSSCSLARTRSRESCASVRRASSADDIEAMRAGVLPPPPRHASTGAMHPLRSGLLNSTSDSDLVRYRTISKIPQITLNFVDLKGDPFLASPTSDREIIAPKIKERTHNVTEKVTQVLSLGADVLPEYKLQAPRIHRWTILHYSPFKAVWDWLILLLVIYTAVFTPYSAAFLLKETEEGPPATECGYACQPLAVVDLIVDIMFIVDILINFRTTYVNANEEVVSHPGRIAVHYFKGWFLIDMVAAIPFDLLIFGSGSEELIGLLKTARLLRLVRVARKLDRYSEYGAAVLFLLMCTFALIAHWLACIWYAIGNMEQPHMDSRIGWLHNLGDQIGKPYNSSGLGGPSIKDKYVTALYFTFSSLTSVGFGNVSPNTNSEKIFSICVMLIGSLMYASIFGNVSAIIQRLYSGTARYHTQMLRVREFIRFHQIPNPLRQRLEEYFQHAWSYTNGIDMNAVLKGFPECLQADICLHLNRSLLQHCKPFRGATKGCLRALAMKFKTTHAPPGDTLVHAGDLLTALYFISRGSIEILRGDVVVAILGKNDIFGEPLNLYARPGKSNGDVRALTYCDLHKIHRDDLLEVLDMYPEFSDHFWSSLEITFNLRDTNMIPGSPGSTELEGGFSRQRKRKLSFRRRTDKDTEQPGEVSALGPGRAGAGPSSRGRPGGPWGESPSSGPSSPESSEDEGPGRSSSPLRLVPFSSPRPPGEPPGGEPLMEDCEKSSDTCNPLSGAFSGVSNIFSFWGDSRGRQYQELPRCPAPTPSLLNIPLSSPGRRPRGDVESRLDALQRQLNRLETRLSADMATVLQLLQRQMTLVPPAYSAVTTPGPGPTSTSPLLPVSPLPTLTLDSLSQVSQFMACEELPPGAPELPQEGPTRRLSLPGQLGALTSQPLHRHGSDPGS
# CYP2C9 = CYP2C9 (Homo sapiens, UniProt P11712); assay: Metabolism by recombinant CYP2C9; format: in vitro ADME
# Sequence of CYP2C9 (P11712 whole entry): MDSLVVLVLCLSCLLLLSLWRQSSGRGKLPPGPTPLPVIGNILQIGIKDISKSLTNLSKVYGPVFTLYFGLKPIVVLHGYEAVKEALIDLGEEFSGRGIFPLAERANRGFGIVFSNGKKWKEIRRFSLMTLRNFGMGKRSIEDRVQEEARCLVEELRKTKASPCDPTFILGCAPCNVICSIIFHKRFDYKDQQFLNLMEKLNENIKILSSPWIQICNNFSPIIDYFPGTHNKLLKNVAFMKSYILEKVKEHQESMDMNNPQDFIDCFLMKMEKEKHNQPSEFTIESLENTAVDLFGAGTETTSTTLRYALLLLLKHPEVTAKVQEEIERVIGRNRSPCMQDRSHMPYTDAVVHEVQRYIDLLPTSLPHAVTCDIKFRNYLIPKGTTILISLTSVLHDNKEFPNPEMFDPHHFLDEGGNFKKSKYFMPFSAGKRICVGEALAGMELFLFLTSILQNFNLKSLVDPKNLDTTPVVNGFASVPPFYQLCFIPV
# Sprague Dawley rats = assay: Passive avoidance, scopolamine-induced amnesia, rats; format: in vivo; conditions: 0.05 mg/kg IP
# hKv4.3-hKCh1P2.2 (Ito) = hKv4.3-hKCh1P2.2 (Ito) (Homo sapiens, UniProt Q9UK17); assay: Cardiac channel inhibition, Ito; format: cell-based
# Sequence of hKv4.3-hKCh1P2.2 (Ito) (Q9UK17 whole entry): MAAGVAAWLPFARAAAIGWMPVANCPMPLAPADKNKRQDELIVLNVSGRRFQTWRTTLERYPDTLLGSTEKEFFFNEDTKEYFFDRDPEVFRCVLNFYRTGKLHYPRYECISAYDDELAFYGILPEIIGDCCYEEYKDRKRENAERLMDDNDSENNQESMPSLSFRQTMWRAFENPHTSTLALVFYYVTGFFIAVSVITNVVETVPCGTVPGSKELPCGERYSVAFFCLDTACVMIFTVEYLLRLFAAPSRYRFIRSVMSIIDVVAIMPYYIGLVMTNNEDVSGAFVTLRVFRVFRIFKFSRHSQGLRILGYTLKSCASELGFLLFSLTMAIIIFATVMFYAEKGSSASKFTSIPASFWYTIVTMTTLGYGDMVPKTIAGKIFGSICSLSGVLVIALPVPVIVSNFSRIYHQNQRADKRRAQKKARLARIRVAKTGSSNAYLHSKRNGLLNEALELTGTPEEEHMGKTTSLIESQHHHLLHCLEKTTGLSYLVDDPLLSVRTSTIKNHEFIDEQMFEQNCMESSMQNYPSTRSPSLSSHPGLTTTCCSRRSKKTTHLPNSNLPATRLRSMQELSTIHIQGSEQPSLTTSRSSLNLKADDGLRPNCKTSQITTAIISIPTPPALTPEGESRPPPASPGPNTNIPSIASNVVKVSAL
# CYP3A4 = CYP3A4 (Homo sapiens, UniProt P08684); assay: Metabolism by recombinant CYP3A4; format: in vitro ADME
# Sequence of CYP3A4 (P08684 whole entry): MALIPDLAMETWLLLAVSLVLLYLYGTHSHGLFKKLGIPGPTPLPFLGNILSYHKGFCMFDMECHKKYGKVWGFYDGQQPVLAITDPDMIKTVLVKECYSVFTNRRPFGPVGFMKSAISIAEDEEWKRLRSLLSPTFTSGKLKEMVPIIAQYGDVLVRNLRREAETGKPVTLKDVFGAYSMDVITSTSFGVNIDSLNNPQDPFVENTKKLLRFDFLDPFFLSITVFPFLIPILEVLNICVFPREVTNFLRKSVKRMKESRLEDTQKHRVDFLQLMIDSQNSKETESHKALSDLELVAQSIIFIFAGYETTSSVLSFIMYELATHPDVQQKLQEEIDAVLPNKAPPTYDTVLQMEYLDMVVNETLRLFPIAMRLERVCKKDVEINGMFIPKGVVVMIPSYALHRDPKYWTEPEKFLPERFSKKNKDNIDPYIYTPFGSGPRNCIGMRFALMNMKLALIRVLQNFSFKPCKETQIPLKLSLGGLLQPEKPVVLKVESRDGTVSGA
# [5] = 1 mg/kg PO qd for 5 days, females
# [6] = 1 mg/kg PO qd for 5 days, males
compound,measurement,setting,value
"Cc1ccc2c(c1)c1c(n2CCc2ccccc2)CCN(C)C1 [AVN-101, 2,8-dimethyl-5-penethyl-2,3,4,5-tetra-hydro-1h-pyrido[[4,3-B]]indole hydrochloride]",k el,[1]; 1μM,0.352
same,Remaining quantity,[1]; 7.9 min,<1%
same,Remaining quantity,[1]; 30 min,<1%
same,half-life at 1 µM,"[1]; rat, liver microsomes",1.97 min
same,k el at 1 μM,"[1]; rat, liver microsomes",0.00558 s⁻¹
same,microsomal CLint at 1 µM,"[1]; rat, liver microsomes",703 µL/min/mg
same,Cells with multiple aberrations,femur bone marrow cells; [5],0%
same,Total altered metaphases (%),femur bone marrow cells; [5],0.8 ± 0.4%
same,"cells with aberration, Double fragment",femur bone marrow cells; [5],0%
same,"cells with aberration, Single fragment",femur bone marrow cells; [5],0.8%
same,"cells with aberration, exchanges",femur bone marrow cells; [5],0%
same,"cells with aberration, gaps",femur bone marrow cells; [5],0%
same,Cells with multiple aberrations,femur bone marrow cells; [6],0%
same,Total altered metaphases (%),femur bone marrow cells; [6],1.4 ± 0.5%
same,"cells with aberration, Double fragment",femur bone marrow cells; [6],0%
same,"cells with aberration, Single fragment",femur bone marrow cells; [6],1.2%
same,"cells with aberration, exchanges",femur bone marrow cells; [6],0%
same,"cells with aberration, gaps",femur bone marrow cells; [6],0.2%
same,Cells with multiple aberrations,"femur bone marrow cells; 1 mg/kg PO single dose, males",0%
same,Total altered metaphases (%),"femur bone marrow cells; 1 mg/kg PO single dose, males",1.2 ± 0.5%
same,"cells with aberration, Double fragment","femur bone marrow cells; 1 mg/kg PO single dose, males",0%
same,"cells with aberration, Single fragment","femur bone marrow cells; 1 mg/kg PO single dose, males",1.2%
same,"cells with aberration, exchanges","femur bone marrow cells; 1 mg/kg PO single dose, males",0%
same,"cells with aberration, gaps","femur bone marrow cells; 1 mg/kg PO single dose, males",0%
same,Cells with multiple aberrations,"femur bone marrow cells; 20 mg/kg PO single dose, males",0%
same,Total altered metaphases (%),"femur bone marrow cells; 20 mg/kg PO single dose, males",1.6 ± 0.6%
same,"cells with aberration, Double fragment","femur bone marrow cells; 20 mg/kg PO single dose, males",0%
same,"cells with aberration, Single fragment","femur bone marrow cells; 20 mg/kg PO single dose, males",0.6%
same,"cells with aberration, exchanges","femur bone marrow cells; 20 mg/kg PO single dose, males",0%
same,"cells with aberration, gaps","femur bone marrow cells; 20 mg/kg PO single dose, males",1.0%
same,Ki,Adrenergic α1B,9.4 nM
same,Ki,Adrenergic α2A,0.41 to 3.6 nM
same,Fabs,[2]; IP 5 mg/kg,26.3%
same,Fabs,[2]; PO 5 mg/kg,8.5%
same,Cmax,[2]; ip,278 ng/mL
same,Tmax,[2]; ip,5 min
same,half-life,[2]; ip,177 min
same,k el,[2]; ip,6.5e-05 s⁻¹
same,AUC,"[2]; ip, AUC0 ⟶240, IP 5 mg/kg",1900 ng·h/mL
same,AUC,"[2]; ip, AUC0 ⟶∞, IP 5 mg/kg",2830 ng·h/mL
same,Cmax,[2]; iv,847 ng/mL
same,Tmax,[2]; iv,5 min
same,half-life,[2]; iv,57.5 min
same,k el,[2]; iv,0.000202 s⁻¹
same,AUC,"[2]; iv, AUC0 ⟶240, IV 5 mg/kg",721 ng·h/mL
same,AUC,"[2]; iv, AUC0 ⟶∞, IV 5 mg/kg",7530 ng·h/mL
same,Cmax,[2]; po,50 ng/mL
same,Tmax,[2]; po,5 min
same,half-life,[2]; po,117 min
same,k el,[2]; po,9.83e-05 s⁻¹
same,AUC,"[2]; po, AUC0 ⟶240, PO 5 mg/kg",614 ng·h/mL
same,AUC,"[2]; po, AUC0 ⟶∞, PO 5 mg/kg",810 ng·h/mL
same,Fabs,Pharmacokinetics in dogs; AVN-101 PO 10 mg/kg vs IV 2 mg/kg,4.6%
same,Cmax,"Pharmacokinetics in dogs; iv, 1 mg/kg",13.7 ng/mL
same,Tmax,"Pharmacokinetics in dogs; iv, 1 mg/kg",1 min
same,half-life,"Pharmacokinetics in dogs; iv, 1 mg/kg",20.9 min
same,AUC,"Pharmacokinetics in dogs; iv, 2 mg/kg",498 ng·h/mL
same,Cmax,"Pharmacokinetics in dogs; iv, 2 mg/kg",3740 ng/mL
same,Tmax,"Pharmacokinetics in dogs; iv, 2 mg/kg",1 min
same,half-life,"Pharmacokinetics in dogs; iv, 2 mg/kg",29.8 min
same,AUC,"Pharmacokinetics in dogs; po, 5 mg/kg",31.6 ng·h/mL
same,Cmax,"Pharmacokinetics in dogs; po, 5 mg/kg",9.1 ng/mL
same,Tmax,"Pharmacokinetics in dogs; po, 5 mg/kg",240 min
same,AUC,"Pharmacokinetics in dogs; po, 10 mg/kg",114 ng·h/mL
same,Cmax,"Pharmacokinetics in dogs; po, 10 mg/kg",23 ng/mL
same,Tmax,"Pharmacokinetics in dogs; po, 10 mg/kg",60 min
same,half-life,"Pharmacokinetics in dogs; po, 10 mg/kg",366 min
same,solubility,Solubility in water,194 mg/mL
same,concentration in brain-containing chamber vs plasma chamber,[3],never exceeds that of the plasma chamber
same,residual amount of original compound,[4],45%
same,binding,hERG channel,does not bind
same,"remaining at 0.5 h, 2 µM",CYP2C9,110%
same,reversal of pro-amnesic action of Scopolamine,Sprague Dawley rats,significantly reverse
same,IC50,hKv4.3-hKCh1P2.2 (Ito),14800 nM
same,inhibition at 31.6 µM,hKv4.3-hKCh1P2.2 (Ito); read-out: % Inhibition at 31.6μM,66%
same,"remaining at 0.5 h, 2 µM",CYP3A4,2%
same,Blood plasma concentration,Dogs (beagles); 0.05 mg/kg IV infusion,140 nM and 140 ± 20 nM
same,"femoral SBP, down",Dogs (beagles); 0.5 mg/kg,13%
same,Blood plasma concentration,Dogs (beagles); 0.5 mg/kg IV infusion,990 nM and 990 ± 40 nM
same,"femoral SBP, down","Dogs (beagles); 0.5 mg/kg, p < 0.05",17 mm Hg
same,"femoral SBP, down",Dogs (beagles); 2 mg/kg,16%
same,Blood plasma concentration,Dogs (beagles); 2 mg/kg IV infusion,3280 nM and 3280 ± 300 nM
same,shortening of QT,"Dogs (beagles); 2.0 mg/kg, at 30 min",15%
same,shortening of QTcV,"Dogs (beagles); 2.0 mg/kg, at 30 min",8%
same,"femoral SBP, down","Dogs (beagles); 2 mg/kg, p < 0.05",21 mm Hg
same,"HR, up",Dogs (beagles); 10 mg/kg,164%
same,"aortic DBP, down",Dogs (beagles); 10 mg/kg,13%
same,"femoral BF, up",Dogs (beagles); 10 mg/kg,27%
same,"femoral DBP, down",Dogs (beagles); 10 mg/kg,17%
same,"femoral SBP, down",Dogs (beagles); 10 mg/kg,11%
same,"left ventricular DBP, down",Dogs (beagles); 10 mg/kg,40%
same,reduction in QT,Dogs (beagles); 10.0 mg/kg,30%
same,reduction in QTcV,Dogs (beagles); 10.0 mg/kg,13%
same,Blood plasma concentration,Dogs (beagles); 10 mg/kg IV infusion,11100 nM and 11100 ± 2150 nM
same,"HR, up","Dogs (beagles); 10 mg/kg, p < 0.001",118 bpm
same,"aortic DBP, down","Dogs (beagles); 10 mg/kg, p < 0.05",9 mmHg
same,"femoral BF, up","Dogs (beagles); 10 mg/kg, p < 0.05",35 mL/min
same,"femoral DBP, down","Dogs (beagles); 10 mg/kg, p < 0.05",12 mm Hg
same,"left ventricular DBP, down","Dogs (beagles); 10 mg/kg, p < 0.05",2 mmHg
same,"femoral SBP, down","Dogs (beagles); 10 mg/kg, p > 0.05",15 mm Hg
